Test results taken from ChEMBL document CHEMBL1137542, “Probing multivalent carbohydrate-lectin interactions by an enzyme-linked lectin assay employing covalently immobilized carbohydrates” (Bioorg Med Chem, 2007).

Legend:
[1] = Inhibition of binding of HRP labeled WGA to immobilized porcine stomach […]; design: species or system Triticum aestivum
In short: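 Plates coated overnight at room temperature with porcine stomach mucin (4.12 μg mL⁻¹ in PBS, pH 7.3), then blocked with 1% BSA, 90 min at 37 °C. WGA-HRP (1 μg mL⁻¹ final) pre-incubated 60 min at 37 °C with serially diluted inhibitor, then 90 min at 37 °C on plates. ABTS/H₂O₂ read-out at pH 4.0, 30 min, stopped with H₂SO₄, A405. IC50 from % inhibition curves, duplicate.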

[2] = Inhibition of binding of HRP labeled WGA to immobilized N-acetyl-glucosamine; design: species or system Triticum aestivum
In short: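 Covalent GlcNAc surface: amino plates activated with 0.5% 1,4-phenylene diisothiocyanate in DMSO for 3 h, then treated overnight with 1 mM spacer-linked GlcNAc amine at pH 10.1. Blocking was 1% BSA. WGA-HRP (1 μg mL⁻¹ final) was pre-incubated with inhibitor dilutions for 60 min at 37 °C, then incubated on the plates for 90 min at 37 °C. ABTS/H₂O₂ read at 405 nm. IC50 from % inhibition, duplicate.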

[3] = tested on: Triticum aestivum; assay: Inhibition of binding of HRP labeled WGA to immobilized N-acetyl-glucosamine relative to N-acetyl-glucosamine
In short: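 IC50 values come from the covalently immobilized GlcNAc ELLA (thiourea-linked spacer GlcNAc, WGA-HRP 1 μg mL⁻¹, 37 °C incubations, ABTS read at 405 nm, duplicate). β expresses potency relative to GlcNAc, with GlcNAc set to β = 1.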

[4] = tested on: Triticum aestivum; assay: Inhibition of binding of HRP labeled WGA to immobilized porcine stomach […] relative to N-acetyl-glucosamine
In short: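 IC50 measured in the PSM-coated ELLA (WGA-HRP 1 μg mL⁻¹ final, 60 min pre-incubation with inhibitor, 90 min at 37 °C, ABTS read at 405 nm, duplicate). Relative potency β is the GlcNAc IC50 divided by the ligand IC50, with GlcNAc set to β = 1.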

| Compound | IC50 [1] [mM] | IC50 [2] [µM] | Activity [3] | Activity [4] |
| --- | --- | --- | --- | --- |
| CC(=O)N[C@H]1[C@H](OC/C=C\COC(=O)NCc2ccc(CNC(=O)OC/C=C\CO[C@@H]3O[C@H](CO)[C@@H](O)[C@H](O)[C@H]3NC(C)=O)cc2)O[C@H](CO)[C@@H](O)[C@@H]1O | 15 | 0.088 | 260 | 67 |
| CC(=O)N[C@@H]1[C@@H](O)[C@H](O)[C@@H](CO)O[C@H]1O [N-ACETYLGLUCOSAMINE] | 1000 | 23 |  | 1 |
| CCCNC(=O)OC/C=C\CO[C@@H]1O[C@H](CO)[C@@H](O)[C@H](O)[C@H]1NC(C)=O | 240 |  |  | 4.2 |
| CC(=O)N[C@H]1[C@H](OC/C=C\COC(=O)NCCCOCCOCCOCCCNC(=O)OC/C=C/CO[C@@H]2O[C@H](CO)[C@@H](O)[C@H](O)[C@H]2NC(C)=O)O[C@H](CO)[C@@H](O)[C@@H]1O | 75 | 0.288 | 80 | 13 |
| CC(=O)N[C@H]1[C@H](OC/C=C\COC(=O)NCCCOCCCCOCCCNC(=O)OC/C=C\CO[C@@H]2O[C@H](CO)[C@@H](O)[C@H](O)[C@H]2NC(C)=O)O[C@H](CO)[C@@H](O)[C@@H]1O | 60 |  |  | 17 |
| CC(=O)N[C@H]1[C@H](OC/C=C\COC(=O)NCc2ccccc2)O[C@H](CO)[C@@H](O)[C@@H]1O | 100 |  |  | 10 |
| CC(=O)N[C@H]1[C@H](OC/C=C\COC(=O)NCCN(CCNC(=O)OC/C=C\CO[C@@H]2O[C@H](CO)[C@@H](O)[C@H](O)[C@H]2NC(C)=O)CCNC(=O)OC/C=C\CO[C@@H]2O[C@H](CO)[C@@H](O)[C@H](O)[C@H]2NC(C)=O)O[C@H](CO)[C@@H](O)[C@@H]1O | 25 | 0.055 | 420 | 40 |
| CC(=O)N[C@H]1[C@H](OC/C=C\CO)O[C@H](CO)[C@@H](O)[C@@H]1O | 500 | 12 | 1.9 | 2 |
| CC(=O)N[C@H]1[C@H](OC/C=C\COC(=O)NCCNCCNC(=O)OC/C=C\CO[C@@H]2O[C@H](CO)[C@@H](O)[C@H](O)[C@H]2NC(C)=O)O[C@H](CO)[C@@H](O)[C@@H]1O | 40 |  |  | 25 |
| C=CCO[C@@H]1O[C@H](CO)[C@@H](O)[C@H](O)[C@H]1NC(C)=O | 280 | 10 | 2.3 | 3.6 |
| CC(=O)N[C@H]1[C@H](OC/C=C\COC(=O)NCc2cccc(CNC(=O)OC/C=C\CO[C@@H]3O[C@H](CO)[C@@H](O)[C@H](O)[C@H]3NC(C)=O)c2)O[C@H](CO)[C@@H](O)[C@@H]1O | 20 |  |  | 50 |
